Source: PubChem
CHRM5 antagonist = antagonists of human muscarinic M5 receptor (CHRM5). P08912. CHO-hM5 cells, Fluo-8 calcium fluorescence, ACh EC80. inhibition, % at 3 µM. 360,000 tested, 0.59% active. AID 624040;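 active means inhibition above a per-plate cutoff, the mean of that plate's test compounds plus 3 SD, cut at about 27% in these data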
CHRM5 PAM = CHRM5 positive allosteric modulation; P08912; CHO-K1 hM5, Fluo-8 calcium, ACh EC20 PAM; 0% = ACh EC20, 100% = ACh EC100; activation, % at 3 µM; 360,000 tested, 0.3% active;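 active means activation above the run cutoff, the mean activation of all test compounds plus 3 SD, cut at about 18% in these data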
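Test system: CHO-K1 hM5 cells / Doses: single-point, 3 µM nominal / Times: Post-acetylcholine fluorescence recording 140 s / Technique: Fluo-8 calcium fluorescence / Measure: Max/basal fluorescence ratio as % of EC20–EC100 ACh window / Benchmarks: low control EC20 acetylcholine (0%), high control EC100 acetylcholine (100%) / Replicates: one well per compound, no replicates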
M4 ag = CHRM4 agonism in calcium assay; CHO-K1 hM4/Gqi5, Fluo-8 calcium fluorescence; vehicle 0%, full acetylcholine response 100%; activation, % at 3 µM; 360,000 tested, 0.14% active; AID 624127;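 active means activation above the run mean over all test wells plus 3 SD, cut at about 32% in these data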;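 further: peak over basal fluorescence ratio per well then scaled between controls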
Target sequence (P08173 whole entry, looked up): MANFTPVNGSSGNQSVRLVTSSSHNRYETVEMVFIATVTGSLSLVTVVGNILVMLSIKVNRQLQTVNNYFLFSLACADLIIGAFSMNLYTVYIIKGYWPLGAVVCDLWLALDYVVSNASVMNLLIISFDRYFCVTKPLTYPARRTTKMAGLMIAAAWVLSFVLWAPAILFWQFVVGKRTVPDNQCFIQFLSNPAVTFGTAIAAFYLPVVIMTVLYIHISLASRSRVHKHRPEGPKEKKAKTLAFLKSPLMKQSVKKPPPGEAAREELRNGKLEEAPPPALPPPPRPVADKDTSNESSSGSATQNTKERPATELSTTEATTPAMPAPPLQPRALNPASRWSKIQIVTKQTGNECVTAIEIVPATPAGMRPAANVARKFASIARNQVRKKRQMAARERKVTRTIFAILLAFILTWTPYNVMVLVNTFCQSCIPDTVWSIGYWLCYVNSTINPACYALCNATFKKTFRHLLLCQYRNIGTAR
CHRM5 agonist = CHRM5 agonism in calcium assay. 360,000 tested, 0.19% active. CHO-K1 hM5 cells, Fluo-8 calcium fluorescence; 0% DMSO wells, 100% maximal acetylcholine response. P08912. activation, % at 3 µM;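 active means activation above the run's mean over test compounds plus 3 SD, cut at about 23% in these data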;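 further: signal is peak over basal fluorescence ratio across the kinetic read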
M4 antag = blocks acetylcholine activation of human M4 receptor. 360,000 tested, 0.73% active. P08173. CHO-hM4 cells, ACh EC80, Fluo-8 calcium fluorescence. AID 624125. inhibition, % at 3 µM;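 active means inhibition above its plate's cutoff, the mean inhibition of sample wells plus 3 SD, cut at about 27% in these data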
M4 PAM = potentiates acetylcholine response at human M4 receptor; P08173; CHO-K1 hM4/Gqi5, Fluo-8 calcium fluorescence, ACh EC20; 0% = ACh EC20, 100% = maximal ACh; activation, % at 3 µM; 360,000 tested, 0.4% active;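 active means activation above its plate's cutoff, the mean activation of sample wells plus 3 SD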
Of the large screens only hits and unclear results are named; the others gave an inactive call. Rows were chosen to be rich in hits. Some 1.9% of all compounds tested hit in one or more screens of this group.

CC(=O)Nc1ccc(C(=O)NC2CCSc3ccccc32)cc1 (stereo unspecified)	none
CC(C)n1c(/N=C/c2ccccc2O)nc2ccccc21	CHRM5 PAM 20.7
CN(C1CCCCC1)S(=O)(=O)c1ccc2c(c1)c(=O)c(C(=O)NCCN1CCCC1)cn2C	none
CCN1CCN(c2ccc(NC(=O)c3ccc(OC)c(S(=O)(=O)N4CCCC4)c3)cc2)CC1	none
CC[C@@H](C)[C@H](N)C(=O)NC[C@H]1O[C@@H](n2cnc3c(N)ncnc32)[C@H](O)[C@@H]1O	none
COc1ccc(Nc2nc(Nc3ccc(OC)cc3)nc(-n3[nH]c(=O)c(C)c3C)n2)cc1	CHRM5 antagonist 30.6, M4 antag 28.2
CCCCCCCCCn1c2c(c(=N)c3c1CCC3)CCCC2	CHRM5 antagonist 58, M4 antag 63
COc1cc2nc(N3CCN(C(=O)c4ccco4)CC3)nc(N)c2cc1OC	none
COc1ccc(NS(=O)(=O)c2ccc(C(=O)N3CCCCCC3)cc2)cc1	CHRM5 agonist 24
Cc1ccc(CNC(=O)CN(C)S(=O)(=O)c2ccc(F)cc2)cc1	CHRM5 PAM 19.5
Cc1ccc([C@H]2C[C@@H](O)[C@H](n3cc(C4CC4)nn3)CN2Cc2cccs2)cc1	M4 PAM 16.8
Nc1nonc1-n1nnc(C(=O)N/N=C/c2ccc(OCc3ccccc3)cc2)c1CN1CCCCC1	none
OC[C@H]1O[C@@H](n2cnc3c(NCc4ccco4)ncnc32)[C@H](O)[C@@H]1O	CHRM5 agonist 45
CCc1cccc(C)c1NC(=O)c1ccccc1	none
Cc1ccc(N=C2NC(=O)C(CC(=O)NCc3ccccc3)S2)cc1C (stereo unspecified)	none
CCOC(=O)C1(C)CCCN1C(=O)c1cccc2ccccc12 (stereo unspecified)	none
COc1cccc(Nc2nc(C(N)Cc3ccc(Cl)cc3)cs2)n1 (stereo unspecified)	M4 ag 47, CHRM5 agonist 49
CCOc1ccc(S(=O)(=O)N2CCCC(C(=O)N3CCN(CC)CC3)C2)cc1Cl (stereo unspecified)	none
CC(=O)NCCNc1nc(NCc2cccs2)nc2ccsc12	none
Cc1ccccc1C(=O)N1CCN(S(=O)(=O)c2cccs2)CC1	M4 antag 27
Cc1ccc(Cc2c(-c3ccc(Cl)cc3)nc3ccc(Br)cn23)cc1	none
CCCc1cc(=O)[nH]c(SCC(=O)N(C)CC(=O)Nc2ccc(C)cc2)n1	CHRM5 PAM 23, M4 PAM 26
Cc1nc2cc(NC(=O)N3CCN(c4ccccn4)CC3)ccc2o1	none
CCOC(=O)c1c(-c2ccc(C)o2)csc1NC(=O)CSc1nnc(C)s1	none
c1ccc(CC2CCN(C3=Nc4cccc5cccc3c45)CC2)cc1	M4 antag 27
COc1cc(NCC2COc3c(ccc(OC)c3OC)C2=O)c([N+](=O)[O-])cc1OC (stereo unspecified)	none
O=C1Nc2ccc(Br)cc2/C1=C/C1CC=CCC1 (stereo unspecified)	CHRM5 PAM 25.7
COCCNc1nc(NCc2cccs2)nc2ccsc12	CHRM5 antagonist 81.1, M4 ag 158.7, CHRM5 agonist 95.7, M4 antag 91.7
CC1CN(c2ccc(Oc3ccccc3)cc2)c2nc3c(c(=O)[nH]c(=O)n3C)n2C1 (stereo unspecified)	M4 PAM 17
CCc1ccc(-c2cc3c(=O)n(CC(=O)NCCCN4CCC(Cc5ccccc5)CC4)nc(C)n3n2)cc1	M4 antag 40
CCCc1nc2c3ccccc3ccn2c1Cc1ccccc1	CHRM5 antagonist 28
N#Cc1c(N)c(C#N)c(-c2ccc3c(c2)OCO3)c2c1CCCC2	CHRM5 PAM 23, M4 PAM 39
CC1(NC(=O)c2cccc(S(=O)(=O)N3CCN(c4ccc(F)cc4)CC3)c2)CCS(=O)(=O)C1 (stereo unspecified)	none
COc1cccc(C(=O)NNS(=O)(=O)c2ccc(C)cc2)c1	none
C[C@@H]1CN([C@@H](C)CO)C(=O)CCCn2nncc2CO[C@H]1CN(C)Cc1ccc(Oc2ccccc2)cc1	M4 antag 31.3
CC1CCCN(c2ccc(C(=O)OCn3nnc4ccccc4c3=O)cc2[N+](=O)[O-])C1 (stereo unspecified)	none
CCN(CC)c1ccc(/C=C/C(=O)C2C(=O)C=C(C)OC2=O)cc1 (stereo unspecified)	CHRM5 antagonist 42, M4 ag 49, CHRM5 agonist 184
CCCCOc1ccc(C(=O)OCC(=O)NC2CCCC2)cc1	none
COCc1c(C(=O)OC)nnn1-c1ccc(C(F)(F)F)cc1[N+](=O)[O-]	none
COc1cccc(CNC(=O)c2ccccc2NC(=O)C2=C(C)OCCS2)c1OC	none
CSCCC(NC(=O)OC(C)(C)C)C(=O)NC(CC(C)C)C(N)=O (stereo unspecified)	M4 PAM 35.8
COC(=O)c1cn(NC(=O)c2cc(OC)c(OC)c(OC)c2)c(=O)c2ccccc12	CHRM5 PAM 24
CC(Oc1cccc2ccccc12)C(=O)N/N=C/c1cccnc1 (stereo unspecified)	M4 PAM 22.0
c1ccc(-c2csc3ncnc(NCc4ccccn4)c23)cc1	none
O=C(CSc1ccc(F)cc1)Nc1cccc(S(=O)(=O)N2CCOCC2)c1	none
O=C(Nc1ccc2nc(-c3cccs3)[nH]c2c1)c1cccs1	none
Cc1ccc(C)c(OCCC(=O)OCC(=O)NCc2ccccc2)c1	none
O=C1C(CN2CCCC2)CCCC1CN1CCCC1 (stereo unspecified)	none
COc1ccc(S(=O)(=O)N2CCC(O)(c3ccc(Cl)cc3)CC2)cc1	none
Cc1ccc(NC(=O)Nc2cccc([N+](=O)[O-])c2)cc1F	CHRM5 antagonist 28
COc1ccc(NS(=O)(=O)c2cccc(NC(=O)c3ccc(Cl)nc3)c2)cc1	CHRM5 antagonist 35
O=c1cc2c(nn1Cc1ccc(Cl)cc1)-c1ccccc1CC2	CHRM5 PAM 30.4
O=S1(=O)CCN(Cc2cccnc2)CC1	none
COc1ccccc1CNC(=O)CN1C(=O)c2ccc([N+](=O)[O-])cc2C1=O	CHRM5 antagonist 30
CCOC(=O)NNC(=O)C1CCC(C)CC1 (stereo unspecified)	none
C[n+]1cn(CC(O)COCc2ccccc2)c2ccccc21 (stereo unspecified)	none
O=c1[nH]c(C2CCN(S(=O)(=O)c3ccccc3)CC2)nc2c1nnn2Cc1cccc(Cl)c1	M4 antag 83
CCCOc1ccc(C(=O)NNC(=S)NC(=O)c2ccccc2)cc1	M4 ag 136, CHRM5 agonist 78, M4 antag 27
CCOc1ncccc1C(=O)Nc1cc(S(=O)(=O)N2CCOCC2)ccc1N1CCCC1	none
COc1cccc(Nc2ncccc2C(=O)Nc2ccccc2)c1	CHRM5 PAM 19
